# Experiments:
# Format in all cases: functional
# [1] = test system: SF-295; assay: Growth inhibition of human SF295 cells after 48 hrs by sulforhodamine B assay; conditions: SF-295, 48 h; for CC50: read-out: LC50 (the source's name)
# Method in brief: (§1)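 Adherent NCI-60 lines were grown in RPMI 1640 with 5% FBS and 2 mM L-glutamine, plated at 5000–40,000 cells/well and preincubated 24 h. They were then exposed to five concentrations (0.01–100 µM, from a DMSO stock) for 48 h at 37 °C, 5% CO2. Cells were fixed with cold TCA (10% final, 60 min, 4 °C) and stained with 0.4% SRB. Dye was solubilized in 10 mM Tris base and A515 read. GI50 was derived from time-zero, control and treated absorbances.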
# [2] = test system: SK-MEL-28; assay: Cytotoxicity against human SK-MEL-28 cells assessed as cell growth at 10 '-5 M after 48 hrs by sulforhodamine B assay; conditions: SK-MEL-28, 48 h, read-out: Activity
# [3] = test system: NCI-H322M; assay: Cytotoxicity against human NCI-H322M cells assessed as cell growth at 1 uM after 48 hrs by sulforhodamine B assay; conditions: read-out: Activity
# [4] = test system: HCC 2998; assay: Cytotoxicity against human HCC2998 cells assessed as cell growth at 10 '-5 M after 48 hrs by sulforhodamine B assay; conditions: HCC 2998, 48 h, read-out: Activity
# Method in brief: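 Primary one-dose screen across the NCI 60-line panel at 10 µM. Cells were grown in RPMI 1640 with 5% FBS and 2 mM L-glutamine and held 24 h before drug. Drug was diluted from a DMSO concentrate. Exposure was 48 h at 37 °C, 5% CO2. Cells were fixed with TCA and stained with SRB, with absorbance read at 515 nm. Percent growth was calculated against time-zero and untreated control.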
# [5] = test system: SF-539; assay: Cytotoxicity against human SF539 cells assessed as cell growth at 1 uM after 48 hrs by sulforhodamine B assay; conditions: SF-539, 48 h, read-out: Activity
# [6] = test system: MCF7; assay: Cytotoxicity against human MCF7 cells assessed as cell growth at 0.1 uM after 48 hrs by sulforhodamine B assay; conditions: MCF7, 48 h, read-out: Activity
# [7] = test system: COLO 205; assay: Cytotoxicity against human COLO205 cells assessed as cell growth at 10 '-5 M after 48 hrs by sulforhodamine B assay; conditions: COLO 205, 48 h, read-out: Activity
# Method in brief: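 Primary NCI-60 single-dose screen at 10 µM. Cells were grown in RPMI 1640 with 5% FBS and 2 mM L-glutamine and plated 24 h before drug addition. Compound was solubilized in DMSO, then exposed for 48 h at 37 °C under 5% CO2. Cells were TCA-fixed and stained with SRB, and absorbance was read at 515 nm. Growth was expressed relative to time-zero and untreated controls.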
# [8] = test system: DU-145; assay: Cytotoxicity against human DU145 cells assessed as cell growth at 0.1 uM after 48 hrs by sulforhodamine B assay; conditions: DU-145, 48 h, read-out: Activity
# Method in brief: (§2)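 NCI-60 five-dose screen. Cells were grown in RPMI 1640 with 5% FBS and 2 mM L-glutamine and preincubated 24 h. Compound (DMSO stock) was tested at 0.01, 0.1, 1, 10 and 100 µM for 48 h at 37 °C. Cells were fixed in situ with cold TCA (final 10%) and stained with 0.4% SRB. A515 was read, and percent growth was calculated against time-zero and control plates.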
# [9] = test system: NCI-H23; assay: Cytotoxicity against human NCI-H23 cells assessed as cell growth at 10 uM after 48 hrs by sulforhodamine B assay; conditions: NCI-H23, 48 h, read-out: Activity
# [10] = test system: SF-268; assay: Cytotoxicity against human SF268 cells assessed as cell growth at 10 uM after 48 hrs by sulforhodamine B assay; conditions: SF-268, 48 h, read-out: Activity
# [11] = test system: MCF7; assay: Cytotoxicity against human MCF7 cells assessed as cell growth at 100 uM after 48 hrs by sulforhodamine B assay; conditions: MCF7, 48 h, read-out: Activity
# [12] = test system: SF-539; assay: Growth inhibition of human SF539 cells after 48 hrs by sulforhodamine B assay; conditions: SF-539, 48 h; method in brief: as §1
# [13] = test system: A498; assay: Cytotoxicity against human A498 cells assessed as cell growth at 1 uM after 48 hrs by sulforhodamine B assay; conditions: A498, 48 h, read-out: Activity; method in brief: as §2
# [14] = test system: MOLT-4; assay: Cytotoxicity against human MOLT4 cells assessed as cell growth at 0.01 uM after 48 hrs by sulforhodamine B assay; conditions: MOLT-4, 48 h, read-out: Activity
# [15] = test system: HCT-15; assay: Cytotoxicity against human HCT15 cells assessed as cell growth at 100 uM after 48 hrs by sulforhodamine B assay; conditions: HCT-15, 48 h, read-out: Activity
# Method in brief: (§3)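 Five-dose NCI panel run at 0.01, 0.1, 1, 10 and 100 µM. Cells were in RPMI 1640 with 5% FBS and 2 mM L-glutamine, seeded at 5000–40,000 cells/well and pre-incubated 24 h. Drug was diluted from a DMSO stock into medium with 50 µg/ml gentamicin. Exposure was 48 h at 37 °C, 5% CO2. Cells were fixed with cold TCA and stained with 0.4% SRB, read at 515 nm. Percent growth came from time-zero, control and test absorbances.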
# [16] = test system: CAKI-1; assay: Cytotoxicity against human Caki1 cells assessed as cell growth at 100 uM after 48 hrs by sulforhodamine B assay; conditions: CAKI-1, 48 h, read-out: Activity; method in brief: as §2
# [17] = test system: UACC-62; assay: Cytotoxicity against human UACC62 cells assessed as cell growth at 10 uM after 48 hrs by sulforhodamine B assay; conditions: UACC-62, 48 h, read-out: Activity
# [18] = test system: SNB-19; assay: Cytotoxicity against human SNB19 cells assessed as cell growth at 0.01 uM after 48 hrs by sulforhodamine B assay; conditions: SNB-19, 48 h, read-out: Activity
# [19] = test system: SR; assay: Cytotoxicity against human SR cells assessed as cell growth at 1 uM after 48 hrs by sulforhodamine B assay; conditions: read-out: Activity
# [20] = test system: OVCAR-8; assay: Cytotoxicity against human OVCAR8 cells assessed as cell growth at 0.1 uM after 48 hrs by sulforhodamine B assay; conditions: OVCAR-8, 48 h, read-out: Activity
# [21] = test system: SNB-75; assay: Cytotoxicity against human SNB75 cells assessed as cell growth at 1 uM after 48 hrs by sulforhodamine B assay; conditions: SNB-75, 48 h, read-out: Activity
# [22] = test system: ACHN; assay: Cytotoxicity against human ACHN cells assessed as cell growth at 0.1 uM after 48 hrs by sulforhodamine B assay; conditions: read-out: Activity; method in brief: as §2
# [23] = test system: SK-OV-3; assay: Cytotoxicity against human SKOV3 cells assessed as cell growth at 1 uM after 48 hrs by sulforhodamine B assay; conditions: SK-OV-3, 48 h, read-out: Activity
# [24] = test system: PC-3; assay: Cytotoxicity against human PC3 cells assessed as cell growth at 0.1 uM after 48 hrs by sulforhodamine B assay; conditions: PC-3, 48 h, read-out: Activity
# [25] = test system: SK-OV-3; assay: Growth inhibition of human SKOV3 cells after 48 hrs by sulforhodamine B assay; conditions: SK-OV-3, 48 h; method in brief: as §1
# [26] = test system: HCT-15; assay: Cytotoxicity against human HCT15 cells assessed as cell growth at 0.1 uM after 48 hrs by sulforhodamine B assay; conditions: HCT-15, 48 h, read-out: Activity; method in brief: as §3
SMILES,GI50 [1] [µM],TGI [1] [µM],CC50 [1] [µM],growth at 10 µM [2] [%],growth at 1 µM [3] [%],growth at 10 µM [4] [%],growth at 1 µM [5] [%],growth at 0.1 µM [6] [%],growth at 10 µM [7] [%],growth at 0.1 µM [8] [%],growth at 10 µM [9] [%],growth at 10 µM [10] [%],growth at 100 µM [11] [%],GI50 [12] [µM],LC50 [12] [µM],TGI [12] [µM],growth at 1 µM [13] [%],growth at 0.01 µM [14] [%],growth at 100 µM [15] [%],growth at 100 µM [16] [%],also measured
Cc1ccc2nc(Nc3c(C)cccc3C)sc2c1,0.725,> 100,> 100,45.5,91,54.1,76,92,32.2,102,58,64,46,66.8,> 100,> 100,53,104,40,42,growth at 10 µM [17]: 23%; growth at 0.01 µM [18]: 94%; growth at 1 µM [19]: 19%; growth at 0.1 µM [20]: 105%; growth at 1 µM [21]: 52%; growth at 0.1 µM [22]: 105%; growth at 1 µM [23]: 91%; growth at 0.1 µM [24]: 94%; LC50 [25]: > 100 µM; TGI [25]: > 100 µM; growth at 0.1 µM [26]: 98%
Clc1cccc(Cl)c1Nc1nc2cccc(Cl)c2s1,0.459,1.9,4.96,-48.1,76,-26.1,77,87,-90,102,-71,-87,-55,1.48,6.4,3.08,26,107,-74,-75,growth at 10 µM [17]: -85%; growth at 0.01 µM [18]: 91%; growth at 1 µM [19]: 51%; growth at 0.1 µM [20]: 101%; growth at 1 µM [21]: 46%; growth at 0.1 µM [22]: 98%; growth at 1 µM [23]: 86%; growth at 0.1 µM [24]: 81%; GI50 [25]: 1.6 µM; LC50 [25]: 5.95 µM; TGI [25]: 3.08 µM; growth at 0.1 µM [26]: 99%
